Source: ChEMBL document CHEMBL1944532, “Synthesis and evaluation of anticancer activity of some novel 6-aryl-2-(p-sulfamylphenyl)-pyridazin-3(2H)-ones” (Eur J Med Chem, 2012)

Legend:
NCI-H522 = test: Cytotoxicity against human NCI-H522 cells after 48 hrs by SRB assay; type: functional; conditions: NCI-H522, 48 h, read-out: GI50
Method in brief: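 NCI five-dose screen on the ~60-line human tumor panel. Cells grown in RPMI-1640 with 5% fetal calf serum and 2 mM L-glutamine, seeded at line-dependent density and preincubated 24 h. Compound added from DMSO at 10-fold dilutions from 10^-4 to 10^-8 M, continuous exposure 48 h. Growth read by sulforhodamine B protein stain. GI50, TGI and LC50 derived per line.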

SR = test: Cytotoxicity against human SR cells after 48 hrs by SRB assay; type: functional; conditions: read-out: GI50
Method in brief: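 NCI 60-cell-line five-dose screen. Cells were grown in 1640 medium with 5% fetal calf serum and 2 mM L-glutamine, with inoculum density set by cell line, and pre-incubated 24 h. Compound in DMSO was added at 10^-4 to 10^-8 M (10-fold steps) with 48 h continuous exposure. Growth was read by SRB protein assay, and GI50, TGI and LC50 were derived from dose-response.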

In the case of `O=c1[nH]cc(F)c(=O)[nH]1` [FLUOROURACIL], the GI50 (NCI-H522) was 7.28 µM and the GI50 (SR) was 0.0238 µM.
